A selection: hits, their analogues and other compounds. The true share with any hit is near 1.9%.
RanGTP-Imp inh: inhibitors of RanGTP-importin-beta interaction, primary screen, biochemical, FRET, CFP-Ran, YFP-importin-beta, homogeneous; cell-free CFP-Ran/YFP-importin-beta FRET ratio; inhibition, % (concentration not given with the values); 300,000 tested, 1.1% active; AID 2216;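 active = more than half of the replicate wells show a fall in the fluorescence ratio signal beyond about 16%, limit read from the data, passing the limit was not always enough; inconclusive = exactly half of the replicate wells pass the set limit; inactive = fewer than half of replicates pass the limit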;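 also: 0% = DMSO wells and 100% = Ran loaded with GDP instead of GTP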
Runt-SMMHC FRET: inhibitors of human RUNX1 Runt domain binding to CBFb-SMMHC; 220,000 tested, 0.74% active; Q01196+Q13951; AID 1434; inhibition, % at 20 µM; Cerulean-Runt/Venus-CBFb-SMMHC FRET ratio 530/480, 1 h;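 active = mean inhibition across duplicate retests at 20 µM reaching about 50%, limit read from the data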;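 also: 0% = DMSO wells and 100% = wells with excess untagged CBFb-SMMHC; inhibitors lower the FRET ratio by blocking Runt binding to CBFb-SMMHC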
CaV13 ICDI inh: Disruptors of the CACNA1D IQ motif to Ca2+-dependent inactivation inhibitor domain association, primary screening, Förster resonance energy transfer in intact living …. 340,000 tested, 0.098% active. HEK cells, CFP/YFP FRET ICDI-IQ, plate reader, 10 min; percent FRET-ratio fall versus neutral wells. inhibition, % at 12.3 µM;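 active = mean replicate inhibition of at least 30% and at least 1% of replicates passing that level; inconclusive = only one of the two criteria is met; inactive = neither criterion is met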;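 also: 0% = median of the neutral control wells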
LANA-H2A inh: blocks KSHV LANA binding to histone H2A/H2B; 320,000 tested, 0.6% active; AID 2629; cell-free LANA-H2A/H2B peptide, fluorescence polarization; inhibition, % (concentration not given with the values); in the data active = inhibition mostly above about 10%, no sharp cut-off; inactive = mostly below about 6.7%
Runt-CBFb FRET: inhibitors of human RUNX1 Runt domain binding to CBFb | Q01196+Q13951 | Cerulean-Runt/Venus-CBFb FRET ratio 530/480, 1 h | inhibition, % at 20 µM | 220,000 tested, 0.46% active | AID 1496;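 active = inhibition over about 50% at 20 µM in the single-dose screen, limit read from the data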;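 also: 0% = DMSO wells and 100% = excess unlabeled CBFb competitor control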
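Measured by: fluorescence energy transfer, 422 nm excitation, 530/480 nm emission; Assay system: Cerulean-Runt domain; Medium: Tris pH 7.5 buffer with BSA; Measure: loss of energy transfer signal; Controls: 5 µM unlabeled CBFb as full-inhibition high control; Incubation: protein complex preformed 1 h, compound exposure 1 h, room temperature, dark.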
HDAC3 inh: blocks human histone deacetylase 3; O15379; recombinant HDAC3, fluorogenic peptide/trypsin coupled, fluorescence; inhibition, % at 8.3 µM; 320,000 tested, 0.15% active; AID 2718; in the data active = inhibition above about 26%, passing the limit was not always enough; inconclusive = no clear call, values can overlap the other calls
Target sequence (O15379 whole entry, looked up): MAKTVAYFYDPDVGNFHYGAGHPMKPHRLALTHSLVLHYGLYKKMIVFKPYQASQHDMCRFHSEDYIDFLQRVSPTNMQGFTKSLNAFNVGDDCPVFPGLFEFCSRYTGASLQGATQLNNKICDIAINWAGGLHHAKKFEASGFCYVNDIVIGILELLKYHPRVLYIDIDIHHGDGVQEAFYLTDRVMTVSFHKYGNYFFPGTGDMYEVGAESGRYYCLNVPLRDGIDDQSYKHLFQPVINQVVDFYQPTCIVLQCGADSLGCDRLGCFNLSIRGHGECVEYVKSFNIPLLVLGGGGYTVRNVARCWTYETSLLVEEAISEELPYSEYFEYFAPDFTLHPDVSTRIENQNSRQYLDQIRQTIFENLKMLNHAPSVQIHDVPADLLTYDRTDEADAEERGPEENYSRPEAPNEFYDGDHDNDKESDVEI
The depositor's hits bear a star; ! = not active in a repeat.

`COc1ccc(CCN(Cc2nc3ccccc3c(=O)[nH]2)C(=O)C2CC2)cc1` gave RanGTP-Imp inh 0, Runt-SMMHC FRET 1, CaV13 ICDI inh 2, LANA-H2A inh -2, Runt-CBFb FRET 3 and HDAC3 inh -2.
C[C@H](CO)N1C[C@H](C)[C@@H](CN(C)Cc2ccncc2)Oc2c(NC(=O)Cc3ccccc3)cccc2C1=O was read as CaV13 ICDI inh -11, LANA-H2A inh -2 and HDAC3 inh 7.
CC1=C(C)CS(=O)N(S(=O)(=O)c2ccccc2)C1 (stereo not given) was read as RanGTP-Imp inh 6, Runt-SMMHC FRET 12, CaV13 ICDI inh -4, LANA-H2A inh 14*, Runt-CBFb FRET 18 and HDAC3 inh 2.
COc1ccc(C2c3c(oc4ccccc4c3=O)C(=O)N2CC2CCCO2)cc1 (stereo not given) was read as RanGTP-Imp inh 6, Runt-SMMHC FRET -2, CaV13 ICDI inh -8, LANA-H2A inh 1, Runt-CBFb FRET 3 and HDAC3 inh 1.
`C[C@@H]1C[C@H]2[C@@H]3CCC4=CC(=O)C=C[C@]4(C)[C@@]3(F)[C@@H](O)C[C@]2(C)[C@@]1(O)C(=O)COP(=O)(O)O` gave RanGTP-Imp inh 1, Runt-SMMHC FRET 1, CaV13 ICDI inh -5, LANA-H2A inh 47*!, Runt-CBFb FRET 0 and HDAC3 inh 5.
For CN(C)C(CNC(=O)c1cccc(S(=O)(=O)N2CCN(c3ccccc3)CC2)c1)c1ccccc1 (stereo not given) the results were CaV13 ICDI inh -4.
For Cc1noc(C)c1-c1ccc(C(=O)NCCc2ccccc2)c2occc12 the results were CaV13 ICDI inh 40*.
For COc1ccc(C([O-])=Nc2ccc[n+](-c3nc4ccccc4nc3NS(=O)(=O)c3ccccc3)c2)cc1 the results were RanGTP-Imp inh 0, Runt-SMMHC FRET -6, CaV13 ICDI inh -4, LANA-H2A inh -5, Runt-CBFb FRET -6 and HDAC3 inh 2.
Screening CCN1CCN(S(=O)(=O)c2ccc(C(=O)Nc3sc4c(c3C(N)=O)CCN(CC)C4)cc2)CC1 returned RanGTP-Imp inh 58*, CaV13 ICDI inh -6, LANA-H2A inh -5 and HDAC3 inh 9.
O=C(O)c1ccc(N/N=C/c2ccc(-c3cc(Cl)ccc3Cl)o2)cc1 was read as RanGTP-Imp inh 83*, Runt-SMMHC FRET 80*, CaV13 ICDI inh 6, LANA-H2A inh -10, Runt-CBFb FRET 70* and HDAC3 inh -11.
Screening COc1ccc2nc(NCCCNC(=O)c3cc(OC)c(OC)c(OC)c3)c(C#N)cc2c1 returned RanGTP-Imp inh 126*, Runt-SMMHC FRET 38, CaV13 ICDI inh -1, LANA-H2A inh 0, Runt-CBFb FRET 57* and HDAC3 inh -12.
Screening COC(=O)C1=CN(Cc2cccs2)C=C(C(=O)OC)C1c1cccc(O)c1 returned RanGTP-Imp inh 11, Runt-SMMHC FRET 133*, CaV13 ICDI inh -4, LANA-H2A inh -2, Runt-CBFb FRET 98* and HDAC3 inh -51.
O=C(O)c1ccc(NS(=O)(=O)c2ccc3c(c2)OCCCO3)cc1 was read as RanGTP-Imp inh 2, Runt-SMMHC FRET 3, CaV13 ICDI inh 2, LANA-H2A inh 2, Runt-CBFb FRET 2 and HDAC3 inh 4.
`COc1ccc(OC)c(C(C)NC(=O)C(C)n2cc([N+](=O)[O-])cn2)c1` (stereo not given) gave CaV13 ICDI inh -5, LANA-H2A inh 5 and HDAC3 inh -11.
`Cc1ccc(-c2nc(CS(=O)CC(=O)N3CCN(c4ccc(F)cc4)CC3)c(C)o2)cc1` (stereo not given) gave RanGTP-Imp inh 0, CaV13 ICDI inh -3, LANA-H2A inh 6 and HDAC3 inh -2.
For COc1cc(C(=O)NCCCNc2nc3c(C)cc(C)cc3cc2C#N)cc(OC)c1OC the results were RanGTP-Imp inh 2, Runt-SMMHC FRET 23, CaV13 ICDI inh 59*, LANA-H2A inh -3, Runt-CBFb FRET 16 and HDAC3 inh -22.
C/C(Cn1nnc([N+](=O)[O-])n1)=N\NC(=O)c1ccccc1O was read as RanGTP-Imp inh -4, Runt-SMMHC FRET 4, CaV13 ICDI inh 1, LANA-H2A inh -3, Runt-CBFb FRET 0 and HDAC3 inh 5.
COc1ccc(CNc2nc(NCc3ccc(OC)cc3)n(C(=O)c3ccccc3[N+](=O)[O-])n2)cc1 was read as RanGTP-Imp inh 7, Runt-SMMHC FRET 12, CaV13 ICDI inh -7, LANA-H2A inh 3, Runt-CBFb FRET 15 and HDAC3 inh 13.
`O=C(CCC(=O)OCC(=O)c1ccc(Br)cc1)Nc1ccc(Br)c2cccnc12` gave RanGTP-Imp inh 8, Runt-SMMHC FRET 1, CaV13 ICDI inh -6, LANA-H2A inh -2, Runt-CBFb FRET 1 and HDAC3 inh 3.
`O=C(NCCc1ccccc1)c1ccc2nc(-c3ccco3)c(-c3ccco3)nc2c1` gave RanGTP-Imp inh 39*, Runt-SMMHC FRET -45, LANA-H2A inh -2, Runt-CBFb FRET 2 and HDAC3 inh 6.
COc1cc(C)c(N(C(C)=O)c2ccccc2)c(C)c1 was read as RanGTP-Imp inh 0, Runt-SMMHC FRET -2, CaV13 ICDI inh -6, LANA-H2A inh 7, Runt-CBFb FRET -4 and HDAC3 inh -1.
CCCn1nc(NC(C)=O)c2cc3cccc(C)c3nc21 was read as RanGTP-Imp inh 69*, CaV13 ICDI inh 2, LANA-H2A inh -13 and HDAC3 inh -10.
`CCOC(=O)c1c(NC(=S)Nc2ccccc2)sc2c1CCN(CCc1ccccc1)C2` gave Runt-SMMHC FRET 86, LANA-H2A inh inactive, Runt-CBFb FRET 94* and HDAC3 inh 7.
O=c1c(O)c(-c2ccc3c(c2)OCO3)oc2ccccc12 was read as RanGTP-Imp inh 32*, Runt-SMMHC FRET -53, CaV13 ICDI inh -3, LANA-H2A inh 2, Runt-CBFb FRET -22 and HDAC3 inh -2.
COC(/C=C/Nc1ccc(Cl)cc1)=C(C#N)C#N was read as RanGTP-Imp inh 27*, Runt-SMMHC FRET 4, CaV13 ICDI inh -4, LANA-H2A inh 5, Runt-CBFb FRET 0 and HDAC3 inh -6.
`Oc1c(N=Nc2ccccc2)sc2ccccc12` gave RanGTP-Imp inh 29*, Runt-SMMHC FRET -10, CaV13 ICDI inh -3, LANA-H2A inh 7, Runt-CBFb FRET -6 and HDAC3 inh 6.
For C=CC[C@H](CC(=O)N(CCO)Cc1ccccc1)C(=O)NCCOC(=O)[C@H](CC=C)CC(=O)OC(C)(C)C the results were CaV13 ICDI inh -7.
For CCOc1ccc(CNC(=O)C(CC)n2nc(C)n3c(cc4occc43)c2=O)cc1OC (stereo not given) the results were RanGTP-Imp inh -3, Runt-SMMHC FRET -2, CaV13 ICDI inh -5, LANA-H2A inh -3, Runt-CBFb FRET 2 and HDAC3 inh 1.
